Experimental data taken from ChEMBL document CHEMBL3632459, “Synthesis and evaluation of aporphine analogs containing C1 allyl isosteres at the h5-HT(2A) receptor” (Bioorg Med Chem Lett, 2015).

Columns and labels:
[1] = target: Sodium-dependent noradrenaline transporter (Homo sapiens) (UniProt P23975); experiment: Displacement of [3H]-Nisoxetine from recombinant human NET at 10 uM after […] by Microbeta scintillation counting analysis relative to control
[2] = target: 5-hydroxytryptamine receptor 1E (Homo sapiens, UniProt P28566); experiment: Displacement of [3H]-5-HT from recombinant human 5-HT1E receptor after […] by Microbeta scintillation counting analysis
Sigma 2 receptor = experiment: Displacement of [3H]-DTG from recombinant human sigma-2 receptor after […] by Microbeta scintillation counting analysis
[3] = target: Alpha-1D adrenergic receptor (Homo sapiens) (UniProt P25100); experiment: Inhibition of recombinant human adrenergic alpha1D receptor at 10 uM after […] by Microbeta scintillation counting analysis relative to control
[4] = target: Mu-type opioid receptor (Homo sapiens) (UniProt P35372); experiment: Displacement of [3H]-DAMGO from recombinant human mu opioid receptor at 10 uM after […] by Microbeta scintillation counting analysis relative to control
D(1A) dopamine receptor = D(1A) dopamine receptor (Homo sapiens, UniProt P21728); experiment: Displacement of [3H]-[…] from recombinant human dopamine D1 receptor after […] by Microbeta scintillation counting analysis
[5] = target: Alpha-1A adrenergic receptor (Homo sapiens) (UniProt P35348); experiment: Displacement of [3H]-Prazosin from recombinant human adrenergic alpha1A receptor at 10 uM after […] by Microbeta scintillation counting analysis relative to control
Translocator protein = Translocator protein (Homo sapiens, UniProt P30536); experiment: Displacement of [3H]-PK11195 from recombinant human PBR after […] by Microbeta scintillation counting analysis
[6] = target: D(2) dopamine receptor (Homo sapiens) (UniProt P14416); experiment: Displacement of [3H]-N-methylspiperone from recombinant human dopamine D2 receptor at 10 uM after […] by Microbeta scintillation counting analysis relative to control
[7] = target: Histamine H1 receptor (Homo sapiens) (UniProt P35367); experiment: Displacement of [3H]-Pyrilamine from recombinant human histamine H1 receptor at 10 uM after […] by Microbeta scintillation counting analysis relative to control
[8] = target: 5-hydroxytryptamine receptor 2B (Homo sapiens, UniProt P41595); experiment: Displacement of [3H]-LSD from recombinant human 5-HT2B receptor after […] by Microbeta scintillation counting analysis
D(3) dopamine receptor = D(3) dopamine receptor (Homo sapiens, UniProt P35462); experiment: Displacement of [3H]-N-methylspiperone from recombinant human dopamine D3 receptor after […] by Microbeta scintillation counting analysis
[9] = target: GABA-A receptor; agonist GABA site (Homo sapiens) (UniProt P14867+P47870+P28472+P48169+P34903+P18505+P47869+P31644+Q16445); experiment: Displacement of [3H]-Muscimol from recombinant human GABAA receptor at 10 uM after […] by Microbeta scintillation counting analysis relative to control; type: protein-complex assay
[10] = target: Histamine H3 receptor (Homo sapiens) (UniProt Q9Y5N1); experiment: Displacement of [3H]-alpha-methylhistamine from recombinant human histamine H3 receptor at 10 uM after […] by Microbeta scintillation counting analysis relative to control
[11] = target: Histamine H4 receptor (Homo sapiens) (UniProt Q9H3N8); experiment: Displacement of [3H]-Histamine from recombinant human histamine H4 receptor at 10 uM after […] by Microbeta scintillation counting analysis relative to control
Histamine H2 receptor = Histamine H2 receptor (Homo sapiens, UniProt P25021); experiment: Displacement of [3H]-Tiotidine from recombinant human histamine H2 receptor after […] by Microbeta scintillation counting analysis
[12] = target: Alpha-2C adrenergic receptor (Homo sapiens, UniProt P18825); experiment: Displacement of [3H]-Clonidine from recombinant human adrenergic alpha2C receptor after […] by Microbeta scintillation counting analysis
[13] = target: 5-hydroxytryptamine receptor 3A (Homo sapiens, UniProt P46098); experiment: Displacement of [3H]-LY278584 from recombinant human 5-HT3 receptor after […] by Microbeta scintillation counting analysis
[14] = target: Beta-2 adrenergic receptor (Homo sapiens) (UniProt P07550); experiment: Displacement of [3H]-Iodopindolol from recombinant human adrenergic beta2 receptor at 10 uM after […] by Microbeta scintillation counting analysis relative to control
[15] = target: 5-hydroxytryptamine receptor 1B (Homo sapiens, UniProt P28222); experiment: Displacement of [3H]-[…] from recombinant human 5-HT1B receptor after […] by Microbeta scintillation counting analysis
[16] = target: 5-hydroxytryptamine receptor 1A (Homo sapiens) (UniProt P08908); experiment: Displacement of [3H]-8-OH-DPAT from recombinant human 5-HT1A receptor at 10 uM after […] by Microbeta scintillation counting analysis relative to control
[17] = target: Kappa-type opioid receptor (Homo sapiens) (UniProt P41145); experiment: Displacement of [3H]-U69593 from recombinant human kappa opioid receptor at 10 uM after […] by Microbeta scintillation counting analysis relative to control
[18] = target: Delta-type opioid receptor (Homo sapiens) (UniProt P41143); experiment: Displacement of [3H]-DADLE from recombinant human delta opioid receptor at 10 uM after […] by Microbeta scintillation counting analysis relative to control
[19] = target: Muscarinic acetylcholine receptor M5 (Homo sapiens, UniProt P08912); experiment: Displacement of [3H]-Tiotidine from recombinant human muscarinic M5 receptor after […] by Microbeta scintillation counting analysis
[20] = target: Beta-3 adrenergic receptor (Homo sapiens) (UniProt P13945); experiment: Displacement of [3H]-Iodopindolol from recombinant human adrenergic beta3 receptor at 10 uM after […] by Microbeta scintillation counting analysis relative to control
[21] = target: Sodium-dependent serotonin transporter (Homo sapiens) (UniProt P31645); experiment: Displacement of [3H]-Citalopram from recombinant human SERT at 10 uM after […] by Microbeta scintillation counting analysis relative to control
[22] = target: D(4) dopamine receptor (Homo sapiens) (UniProt P21917); experiment: Displacement of [3H]-N-methylspiperone from recombinant human dopamine D4 receptor at 10 uM after […] by Microbeta scintillation counting analysis relative to control
[23] = target: Muscarinic acetylcholine receptor M1 (Homo sapiens) (UniProt P11229); experiment: Displacement of [3H]-QNB from recombinant human muscarinic M1 receptor at 10 uM after […] by Microbeta scintillation counting analysis relative to control
[24] = target: Beta-1 adrenergic receptor (Homo sapiens) (UniProt P08588); experiment: Displacement of [3H]-Iodopindolol from recombinant human adrenergic beta1 receptor at 10 uM after […] by Microbeta scintillation counting analysis relative to control
[25] = target: Muscarinic acetylcholine receptor M4 (Homo sapiens) (UniProt P08173); experiment: Displacement of [3H]-QNB from recombinant human muscarinic M4 receptor at 10 uM after […] by Microbeta scintillation counting analysis relative to control
Rattus norvegicus = organism: Rattus norvegicus; experiment: Displacement of [3H]-Flunitrazepam from rat brain Benzodiazepine receptor at 10 uM after […] by Microbeta scintillation counting analysis relative to control
[26] = target: D(1B) dopamine receptor (Homo sapiens) (UniProt P21918); experiment: Displacement of [3H]-[…] from recombinant human dopamine D5 receptor at 10 uM after […] by Microbeta scintillation counting analysis relative to control
[27] = target: Muscarinic acetylcholine receptor M2 (Homo sapiens) (UniProt P08172); experiment: Displacement of [3H]-QNB from recombinant human muscarinic M2 receptor at 10 uM after […] by Microbeta scintillation counting analysis relative to control
[28] = target: 5-hydroxytryptamine receptor 1D (Homo sapiens, UniProt P28221); experiment: Displacement of [3H]-[…] from recombinant human 5-HT1D receptor after […] by Microbeta scintillation counting analysis
Homo sapiens = organism: Homo sapiens; experiment: Selectivity ratio of Ke(app) for adrenergic alpha1A receptor (unknown origin) to Ke(app) for human 5-HT2A receptor
Procedure, shortened: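 Ratio of apparent Ke values from matched FLIPR calcium functional assays at human 5-HT2A and at α1A receptors. Compounds were screened at 10 μM. Ke was taken from the rightward EC50 shift of an 8-point half-log agonist curve (5-HT at 5-HT2A) with one antagonist concentration, Ke = [L]/(DR−1). Values are means of ≥2 triplicate experiments.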

[29] = target: 5-hydroxytryptamine receptor 7 (Homo sapiens, UniProt P34969); experiment: Displacement of [3H]-LSD from recombinant human 5-HT7 receptor after […] by Microbeta scintillation counting analysis
[30] = target: Muscarinic acetylcholine receptor M3 (Homo sapiens) (UniProt P20309); experiment: Displacement of [3H]-QNB from recombinant human muscarinic M3 receptor at 10 uM after […] by Microbeta scintillation counting analysis relative to control
[31] = target: 5-hydroxytryptamine receptor 5A (Homo sapiens) (UniProt P47898); experiment: Displacement of [3H]-LSD from recombinant human 5-HT5A receptor at 10 uM after […] by Microbeta scintillation counting analysis relative to control
[32] = target: Alpha-2B adrenergic receptor (Homo sapiens, UniProt P18089); experiment: Displacement of [3H]-Clonidine from recombinant human adrenergic alpha2B receptor after […] by Microbeta scintillation counting analysis
[33] = target: Alpha-1B adrenergic receptor (Homo sapiens) (UniProt P35368); experiment: Displacement of [3H]-Prazosin from recombinant human adrenergic alpha1B receptor at 10 uM after […] by Microbeta scintillation counting analysis relative to control

D(2) dopamine receptor (Homo sapiens), sequence (P14416 whole entry): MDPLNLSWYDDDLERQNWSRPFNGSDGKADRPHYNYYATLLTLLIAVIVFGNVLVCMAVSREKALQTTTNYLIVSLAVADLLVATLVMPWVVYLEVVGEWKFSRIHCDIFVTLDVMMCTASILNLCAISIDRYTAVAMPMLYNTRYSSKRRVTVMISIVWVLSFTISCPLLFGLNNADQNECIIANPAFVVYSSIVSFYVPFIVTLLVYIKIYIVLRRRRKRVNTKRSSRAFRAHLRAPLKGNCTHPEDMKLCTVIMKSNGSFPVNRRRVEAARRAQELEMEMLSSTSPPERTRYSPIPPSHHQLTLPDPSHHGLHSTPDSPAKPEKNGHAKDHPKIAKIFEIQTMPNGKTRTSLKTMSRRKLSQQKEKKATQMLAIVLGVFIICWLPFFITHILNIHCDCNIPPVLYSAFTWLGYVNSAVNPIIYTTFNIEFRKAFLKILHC
D(1A) dopamine receptor, sequence (P21728 whole entry): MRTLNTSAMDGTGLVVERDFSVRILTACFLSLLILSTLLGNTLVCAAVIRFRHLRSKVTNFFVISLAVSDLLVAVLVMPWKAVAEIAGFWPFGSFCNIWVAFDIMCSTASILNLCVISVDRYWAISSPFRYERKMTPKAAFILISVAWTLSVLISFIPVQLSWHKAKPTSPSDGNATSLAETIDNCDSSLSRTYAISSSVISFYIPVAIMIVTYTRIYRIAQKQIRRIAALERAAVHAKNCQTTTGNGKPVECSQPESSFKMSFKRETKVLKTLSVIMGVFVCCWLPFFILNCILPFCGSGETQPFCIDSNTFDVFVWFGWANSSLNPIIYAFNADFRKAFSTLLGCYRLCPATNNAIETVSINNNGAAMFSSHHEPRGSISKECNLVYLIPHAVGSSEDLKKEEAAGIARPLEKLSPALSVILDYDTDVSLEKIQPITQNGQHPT
Alpha-1A adrenergic receptor (Homo sapiens), sequence (P35348 whole entry): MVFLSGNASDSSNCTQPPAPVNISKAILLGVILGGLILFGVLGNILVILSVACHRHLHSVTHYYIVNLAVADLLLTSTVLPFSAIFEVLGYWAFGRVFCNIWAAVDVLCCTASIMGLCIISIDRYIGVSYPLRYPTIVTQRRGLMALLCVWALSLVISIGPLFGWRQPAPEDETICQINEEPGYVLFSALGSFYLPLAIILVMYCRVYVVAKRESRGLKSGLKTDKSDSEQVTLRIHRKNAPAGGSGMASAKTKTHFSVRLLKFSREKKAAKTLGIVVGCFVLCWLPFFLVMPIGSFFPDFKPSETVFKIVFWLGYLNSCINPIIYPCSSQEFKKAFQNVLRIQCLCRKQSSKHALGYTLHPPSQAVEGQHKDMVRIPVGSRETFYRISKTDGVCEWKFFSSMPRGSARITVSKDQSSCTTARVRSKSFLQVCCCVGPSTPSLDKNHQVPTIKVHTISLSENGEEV
Translocator protein, sequence (P30536 whole entry): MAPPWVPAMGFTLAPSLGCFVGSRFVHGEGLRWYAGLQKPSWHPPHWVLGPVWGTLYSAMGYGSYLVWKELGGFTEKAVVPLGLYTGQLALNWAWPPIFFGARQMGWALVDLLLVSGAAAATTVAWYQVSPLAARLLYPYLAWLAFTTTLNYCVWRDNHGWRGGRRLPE
Beta-2 adrenergic receptor (Homo sapiens), sequence (P07550 whole entry, looked up): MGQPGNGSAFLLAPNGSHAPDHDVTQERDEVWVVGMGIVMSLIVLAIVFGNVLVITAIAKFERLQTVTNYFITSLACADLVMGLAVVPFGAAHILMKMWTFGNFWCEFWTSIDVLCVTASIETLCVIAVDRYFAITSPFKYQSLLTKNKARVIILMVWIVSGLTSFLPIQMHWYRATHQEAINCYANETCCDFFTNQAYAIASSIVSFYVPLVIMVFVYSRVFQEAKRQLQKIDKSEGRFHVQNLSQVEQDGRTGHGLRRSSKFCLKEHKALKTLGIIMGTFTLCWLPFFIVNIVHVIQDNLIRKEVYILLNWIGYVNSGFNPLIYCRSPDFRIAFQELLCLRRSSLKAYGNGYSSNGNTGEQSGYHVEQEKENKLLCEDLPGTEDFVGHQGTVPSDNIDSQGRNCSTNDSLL
Histamine H4 receptor (Homo sapiens), sequence (Q9H3N8 whole entry): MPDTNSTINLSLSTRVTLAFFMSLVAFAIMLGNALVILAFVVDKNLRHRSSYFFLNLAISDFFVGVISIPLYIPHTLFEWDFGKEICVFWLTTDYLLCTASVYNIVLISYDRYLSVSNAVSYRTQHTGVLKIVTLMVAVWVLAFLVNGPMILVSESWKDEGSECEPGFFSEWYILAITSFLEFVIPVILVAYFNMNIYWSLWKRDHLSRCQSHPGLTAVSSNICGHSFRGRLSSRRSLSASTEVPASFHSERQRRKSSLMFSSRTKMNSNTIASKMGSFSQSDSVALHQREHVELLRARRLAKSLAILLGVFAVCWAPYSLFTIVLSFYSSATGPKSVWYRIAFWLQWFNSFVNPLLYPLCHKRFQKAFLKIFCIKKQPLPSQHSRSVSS
5-hydroxytryptamine receptor 2B, sequence (P41595 whole entry): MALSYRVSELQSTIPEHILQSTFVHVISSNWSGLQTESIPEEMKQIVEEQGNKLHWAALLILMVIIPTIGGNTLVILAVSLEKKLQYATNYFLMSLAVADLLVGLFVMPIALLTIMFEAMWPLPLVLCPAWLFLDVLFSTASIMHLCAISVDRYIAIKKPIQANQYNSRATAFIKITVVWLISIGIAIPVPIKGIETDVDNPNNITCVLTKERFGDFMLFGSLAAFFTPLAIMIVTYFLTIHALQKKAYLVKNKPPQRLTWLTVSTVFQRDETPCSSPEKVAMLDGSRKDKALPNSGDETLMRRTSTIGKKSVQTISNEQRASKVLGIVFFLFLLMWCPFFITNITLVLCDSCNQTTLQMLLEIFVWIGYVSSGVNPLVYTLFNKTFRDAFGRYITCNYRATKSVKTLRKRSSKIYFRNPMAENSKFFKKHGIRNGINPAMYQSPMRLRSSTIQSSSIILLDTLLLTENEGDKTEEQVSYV
Histamine H1 receptor (Homo sapiens), sequence (P35367 whole entry): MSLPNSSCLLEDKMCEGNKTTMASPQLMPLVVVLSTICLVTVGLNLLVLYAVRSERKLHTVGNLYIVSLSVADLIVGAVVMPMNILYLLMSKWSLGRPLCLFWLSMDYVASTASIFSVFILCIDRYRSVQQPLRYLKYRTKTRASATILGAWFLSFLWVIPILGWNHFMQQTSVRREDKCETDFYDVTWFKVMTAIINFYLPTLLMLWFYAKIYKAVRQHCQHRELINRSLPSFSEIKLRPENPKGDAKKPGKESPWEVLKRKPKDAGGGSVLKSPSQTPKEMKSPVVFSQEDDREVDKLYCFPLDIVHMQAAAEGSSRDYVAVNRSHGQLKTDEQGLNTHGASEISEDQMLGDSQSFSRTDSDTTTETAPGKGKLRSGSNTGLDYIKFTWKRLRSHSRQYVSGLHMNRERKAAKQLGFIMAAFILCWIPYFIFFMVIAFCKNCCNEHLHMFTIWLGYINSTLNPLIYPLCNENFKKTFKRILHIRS
Beta-3 adrenergic receptor (Homo sapiens), sequence (P13945 whole entry, looked up): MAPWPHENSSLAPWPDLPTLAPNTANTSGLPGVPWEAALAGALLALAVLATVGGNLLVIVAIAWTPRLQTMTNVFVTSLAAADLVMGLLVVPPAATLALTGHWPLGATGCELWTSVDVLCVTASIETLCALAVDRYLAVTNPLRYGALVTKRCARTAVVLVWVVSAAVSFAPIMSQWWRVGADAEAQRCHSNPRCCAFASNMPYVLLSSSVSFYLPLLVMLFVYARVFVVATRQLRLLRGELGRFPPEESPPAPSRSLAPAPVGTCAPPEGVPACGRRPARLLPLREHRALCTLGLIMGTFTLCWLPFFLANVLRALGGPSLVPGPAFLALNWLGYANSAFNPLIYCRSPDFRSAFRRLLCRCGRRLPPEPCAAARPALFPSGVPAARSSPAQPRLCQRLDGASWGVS
D(1B) dopamine receptor (Homo sapiens), sequence (P21918 whole entry): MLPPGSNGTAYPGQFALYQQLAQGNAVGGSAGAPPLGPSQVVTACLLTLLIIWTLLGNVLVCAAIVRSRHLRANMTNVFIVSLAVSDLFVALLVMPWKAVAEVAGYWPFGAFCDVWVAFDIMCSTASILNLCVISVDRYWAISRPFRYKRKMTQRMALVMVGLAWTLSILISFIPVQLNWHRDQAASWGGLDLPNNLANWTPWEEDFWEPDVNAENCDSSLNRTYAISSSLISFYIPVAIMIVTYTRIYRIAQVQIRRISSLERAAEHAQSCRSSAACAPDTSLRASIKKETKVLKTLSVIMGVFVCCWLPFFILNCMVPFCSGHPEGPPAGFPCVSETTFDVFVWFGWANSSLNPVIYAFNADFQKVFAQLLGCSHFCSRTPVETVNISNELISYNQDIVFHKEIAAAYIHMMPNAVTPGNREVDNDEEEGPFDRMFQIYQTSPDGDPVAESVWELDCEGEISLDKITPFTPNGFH
Histamine H2 receptor, sequence (P25021 whole entry): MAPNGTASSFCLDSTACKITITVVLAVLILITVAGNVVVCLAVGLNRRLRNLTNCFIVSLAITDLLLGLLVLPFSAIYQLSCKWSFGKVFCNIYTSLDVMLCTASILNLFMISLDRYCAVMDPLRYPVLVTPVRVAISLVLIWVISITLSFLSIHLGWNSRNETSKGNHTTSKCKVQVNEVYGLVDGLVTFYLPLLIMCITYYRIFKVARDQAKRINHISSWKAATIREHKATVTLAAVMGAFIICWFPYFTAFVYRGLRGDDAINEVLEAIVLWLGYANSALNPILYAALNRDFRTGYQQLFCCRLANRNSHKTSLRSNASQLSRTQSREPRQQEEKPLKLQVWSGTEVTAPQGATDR
D(3) dopamine receptor, sequence (P35462 whole entry): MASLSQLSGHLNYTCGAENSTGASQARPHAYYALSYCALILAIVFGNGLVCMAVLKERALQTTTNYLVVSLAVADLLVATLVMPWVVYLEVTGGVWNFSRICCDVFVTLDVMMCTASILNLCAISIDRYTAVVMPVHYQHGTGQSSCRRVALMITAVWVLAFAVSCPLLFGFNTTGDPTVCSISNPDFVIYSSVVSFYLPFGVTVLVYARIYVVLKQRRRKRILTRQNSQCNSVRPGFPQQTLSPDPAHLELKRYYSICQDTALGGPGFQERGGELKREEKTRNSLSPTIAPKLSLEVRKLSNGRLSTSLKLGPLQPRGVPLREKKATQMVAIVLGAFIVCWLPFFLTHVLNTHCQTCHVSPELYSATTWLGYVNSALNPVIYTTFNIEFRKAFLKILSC

Work on `COc1cc2c3c(c1OCc1ccc(Br)cc1)-c1cc4c(cc1CC3N(C)CC2)OCO4` (stereo unspecified) yielded an inhibition [1] of under 50%, a Ki [2] of over 900 nM and a Ki (Sigma 2 receptor) of over 300 nM. The inhibition [3] was under 50%, the inhibition [4] was under 50% and the Ki (D(1A) dopamine receptor) was over 900 nM. The inhibition [5] was under 50%, the Ki (Translocator protein) was over 900 nM and the inhibition [6] was under 50%. It also gave an inhibition [7] of under 50%, a Ki [8] of over 900 nM and a Ki (D(3) dopamine receptor) of over 900 nM. The inhibition [9] was under 50%, the inhibition [10] was under 50% and the inhibition [11] was under 50%. For the same compound, the Ki (Histamine H2 receptor) was over 900 nM, the Ki [12] was over 900 nM and the Ki [13] was over 900 nM. The inhibition [14] was under 50%, the Ki [15] was over 900 nM and the inhibition [16] was under 50%. It also gave an inhibition [17] of under 50%, an inhibition [18] of under 50% and a Ki [19] of over 900 nM. For the same compound, the inhibition [20] was under 50%, the inhibition [21] was under 50% and the inhibition [22] was under 50%. For the same compound, the inhibition [23] was under 50%, the inhibition [24] was under 50% and the inhibition [25] was under 50%. For the same compound, the inhibition (Rattus norvegicus) was under 50%, the inhibition [26] was under 50% and the inhibition [27] was under 50%. For the same compound, the Ki [28] was over 900 nM, the Ratio Ke (Homo sapiens) was over 1090 and the Ki [29] was over 900 nM. The inhibition [30] was under 50%, the inhibition [31] was under 50% and the Ki [32] was over 900 nM. The inhibition [33] was under 50%.

Compound `COc1cc2c3c(c1OCCOC(C)=O)-c1cc4c(cc1CC3N(C)CC2)OCO4` (stereo unspecified) has a Ratio Ke (Homo sapiens) of 0.3.
